Bioassay records (PubChem BioAssay)
M4 PAM – positive allosteric modulators of human muscarinic M4 receptor; 360,000 compounds, 0.4% hits; CHO-K1 hM4/Gqi5, Fluo-8 calcium fluorescence, ACh EC20; 0% = ACh EC20, 100% = maximal ACh; activation, % at 3 µM;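 active = activation above its plate's cutoff, the mean activation of sample wells plus 3 SD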
CHRM5 antagonist – CHRM5 antagonism in calcium assay; P08912; CHO-hM5 cells, Fluo-8 calcium fluorescence, ACh EC80; inhibition, % at 3 µM; 360,000 compounds, 0.59% hits; AID 624040;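 active = inhibition above a per-plate cutoff, the mean of that plate's test compounds plus 3 SD, cut at about 27% in these data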
Target sequence (P08912 whole entry, looked up): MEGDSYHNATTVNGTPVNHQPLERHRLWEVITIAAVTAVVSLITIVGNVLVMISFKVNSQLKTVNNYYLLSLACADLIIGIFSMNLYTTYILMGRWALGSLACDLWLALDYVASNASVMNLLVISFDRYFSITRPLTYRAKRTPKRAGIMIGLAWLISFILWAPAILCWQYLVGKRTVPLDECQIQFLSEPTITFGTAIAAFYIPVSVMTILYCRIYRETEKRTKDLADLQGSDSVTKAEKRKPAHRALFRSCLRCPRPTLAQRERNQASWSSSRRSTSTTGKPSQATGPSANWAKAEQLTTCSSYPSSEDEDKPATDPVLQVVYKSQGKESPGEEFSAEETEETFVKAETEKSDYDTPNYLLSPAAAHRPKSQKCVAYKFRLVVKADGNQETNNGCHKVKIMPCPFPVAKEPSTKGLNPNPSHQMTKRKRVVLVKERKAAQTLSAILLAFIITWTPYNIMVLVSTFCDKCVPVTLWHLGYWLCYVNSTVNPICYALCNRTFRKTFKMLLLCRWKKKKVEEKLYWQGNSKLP
M4 antag – CHRM4 antagonism in calcium assay. inhibition, % at 3 µM. P08173. 360,000 compounds, 0.73% hits. CHO-hM4 cells, ACh EC80, Fluo-8 calcium fluorescence;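 active = inhibition above its plate's cutoff, the mean inhibition of sample wells plus 3 SD, cut at about 27% in these data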
CHRM4 agonist – agonists of human muscarinic M4 receptor (CHRM4) | P08173 | CHO-K1 hM4/Gqi5, Fluo-8 calcium fluorescence; vehicle 0%, full acetylcholine response 100% | activation, % at 3 µM | 360,000 compounds, 0.14% hits | AID 624127;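 active = activation above the run mean over all test wells plus 3 SD, cut at about 32% in these data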;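 also: peak over basal fluorescence ratio per well then scaled between controls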
M5 PAM – potentiates acetylcholine response at human M5 receptor; activation, % at 3 µM; CHO-K1 hM5, Fluo-8 calcium, ACh EC20 PAM; 0% = ACh EC20, 100% = ACh EC100; AID 624038; 360,000 compounds, 0.3% hits;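 active = activation above the run cutoff, the mean activation of all test compounds plus 3 SD, cut at about 18% in these data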
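Assay system: CHO-K1 hM5 cells / Incubation: Fluo-8 loading 80 min at 37 °C plus 30 min room temperature / Technique: Fluo-8 calcium dye fluorescence, kinetic read / Repeats: single replicate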
CHRM5 agonist – agonists of human muscarinic M5 receptor (CHRM5); P08912; CHO-K1 hM5 cells, Fluo-8 calcium fluorescence; 0% DMSO wells, 100% maximal acetylcholine response; activation, % at 3 µM; 360,000 compounds, 0.19% hits; AID 624037;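 active = activation above the run's mean over test compounds plus 3 SD, cut at about 23% in these data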;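 also: signal is peak over basal fluorescence ratio across the kinetic read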
Numbers stand for hits. The list is not random: actives were taken first. Their share in the collection is about 1.8%.

`C=CCC1(CC=C)CC(Cc2cnccn2)N(C(=O)OC(C)(C)C)C1` (stereo unspecified) gave M4 PAM inactive, CHRM5 antagonist inactive, M4 antag inactive, CHRM4 agonist inactive, M5 PAM inactive and CHRM5 agonist inactive.
For CCC(=O)N1CCC(C)(C(=O)Nc2ccc3c(c2)OCO3)C1 (stereo unspecified) the results were M4 PAM inactive, CHRM5 antagonist inactive, M4 antag inactive, CHRM4 agonist inactive, M5 PAM inactive and CHRM5 agonist inactive.
Screening CCCC(=O)Nn1cnc2c(c1=O)C1(CCCCC1)Cc1ccccc1-2 returned M4 PAM inactive, CHRM5 antagonist inactive, M4 antag inactive, CHRM4 agonist inactive, M5 PAM inactive and CHRM5 agonist inactive.
`COCCN(C)Cc1nc(C(c2ccccc2)c2ccccc2)no1` gave M4 PAM inactive, CHRM5 antagonist inactive, M4 antag inactive, CHRM4 agonist inactive, M5 PAM inactive and CHRM5 agonist inactive.
`COc1ccc(C(=O)/C=C/C(=O)N(CC(=O)NC2CCCCC2)CC2CCCO2)c(O)c1` (stereo unspecified) gave M4 PAM inactive, CHRM5 antagonist inactive, M4 antag 29, CHRM4 agonist inactive, M5 PAM inactive and CHRM5 agonist inactive.
CCCOc1ccc(C(C(=O)OCCN(CC)CC)c2ccccc2)cc1 (stereo unspecified) was read as M4 PAM inactive, CHRM5 antagonist 55, M4 antag inactive, CHRM4 agonist inactive, M5 PAM inactive and CHRM5 agonist inactive.
`O=C(O)/C=C/c1cn(-c2ccccc2)nc1-c1cccc([N+](=O)[O-])c1` gave M4 PAM inactive, CHRM5 antagonist inactive, M4 antag inactive, CHRM4 agonist inactive, M5 PAM inactive and CHRM5 agonist inactive.
CC(C)N1CCC1(C)C(=O)Nc1cccc2ccccc12 (stereo unspecified) was read as M4 PAM inactive, CHRM5 antagonist inactive, M4 antag inactive, CHRM4 agonist inactive, M5 PAM inactive and CHRM5 agonist inactive.
For CCC(=O)N1CCC1(C)C(=O)Nc1nccs1 (stereo unspecified) the results were M4 PAM inactive, CHRM5 antagonist inactive, M4 antag inactive, CHRM4 agonist inactive, M5 PAM inactive and CHRM5 agonist inactive.
O=[N+]([O-])c1cccc(COc2ncnc3cc([N+](=O)[O-])ccc23)c1 was read as M4 PAM inactive, CHRM5 antagonist inactive, M4 antag inactive, CHRM4 agonist inactive, M5 PAM inactive and CHRM5 agonist inactive.
For CCOc1ccc(NC(=O)CN(C)C(=O)c2ccccc2OCCOc2ccccc2)cc1OCC the results were M4 PAM inactive, CHRM5 antagonist inactive, M4 antag inactive, CHRM4 agonist inactive, M5 PAM inactive and CHRM5 agonist inactive.
For CC(C)n1nnnc1SCC(=O)N1CCOCC1 the results were M4 PAM inactive, CHRM5 antagonist inactive, M4 antag 28, CHRM4 agonist inactive, M5 PAM inactive and CHRM5 agonist inactive.
`COc1ccc(S(=O)(=O)N2CCCOC2CNC(=O)C(=O)NC2CCCC2)cc1` (stereo unspecified) gave M4 PAM inactive, CHRM5 antagonist inactive, M4 antag inactive, CHRM4 agonist inactive, M5 PAM 30 and CHRM5 agonist inactive.
For CC(C)Cn1c(=O)oc2ccccc21 the results were M4 PAM 19.8, CHRM5 antagonist inactive, M4 antag inactive, CHRM4 agonist inactive, M5 PAM inactive and CHRM5 agonist inactive.
Screening Cc1sc(NC(=S)NC(=O)CCc2ccccc2)c(C(N)=O)c1C returned M4 PAM inactive, CHRM5 antagonist inactive, M4 antag inactive, CHRM4 agonist inactive, M5 PAM inactive and CHRM5 agonist inactive.
Screening C=CCC[C@@H](Cc1ccc(F)cc1)C(=O)OC[C@H]1CCCN1C(=O)[C@@H](CC=C)CC(=O)N[C@H](CO)Cc1ccccc1 returned M4 PAM inactive, CHRM5 antagonist inactive, M4 antag 31, CHRM4 agonist inactive, M5 PAM inactive and CHRM5 agonist inactive.
`CC(C)(C)S(=O)N1Cc2cc(C(=O)NCc3ccc4c(c3)OCO4)nc(-c3cccc(-c4ccccc4)c3)c2[C@@H]1CCO` (stereo partly specified) gave M4 PAM inactive, CHRM5 antagonist inactive, M4 antag inactive, CHRM4 agonist inactive, M5 PAM inactive and CHRM5 agonist inactive.
`COC(=O)CCCC(=O)N1CCCC(N(C)CCc2ccccc2)C1` (stereo unspecified) gave M4 PAM inactive, CHRM5 antagonist inactive, M4 antag inactive, CHRM4 agonist inactive, M5 PAM inactive and CHRM5 agonist inactive.
For CC1(C(=O)Nc2cccc3ccccc23)CC1(Br)Br (stereo unspecified) the results were M4 PAM inactive, CHRM5 antagonist 31, M4 antag inactive, CHRM4 agonist inactive, M5 PAM inactive and CHRM5 agonist inactive.
For CC(C)c1ccc(-n2c(-c3ccccc3)c[n+]3c2CCc2ccccc2-3)cc1 the results were M4 PAM inactive, CHRM5 antagonist 28.9, M4 antag 28.9, CHRM4 agonist inactive, M5 PAM inactive and CHRM5 agonist inactive.
`O=S1(=O)CC(N2CC=CC2)CN1Cc1cn(Cc2cccc(C(F)(F)F)c2)nn1` (stereo unspecified) gave M4 PAM inactive, CHRM5 antagonist inactive, M4 antag inactive, CHRM4 agonist inactive, M5 PAM inactive and CHRM5 agonist inactive.
CSCCC(NC(=O)c1ccccc1Cl)C(=O)N(C)Cc1cccs1 (stereo unspecified) was read as M4 PAM inactive, CHRM5 antagonist inactive, M4 antag inactive, CHRM4 agonist inactive, M5 PAM inactive and CHRM5 agonist inactive.
Screening COCCCNC(=O)/C=C/[C@H]1O[C@@H](n2cnc3c(NC(=O)c4ccccc4)ncnc32)[C@H](O)[C@@H]1O returned M4 PAM 23, CHRM5 antagonist inactive, M4 antag inactive, CHRM4 agonist inactive, M5 PAM inactive and CHRM5 agonist inactive.
Screening COc1ccccc1NC(=O)N[C@@H](Cc1c[nH]c2ccccc12)C(=O)NN returned M4 PAM inactive, CHRM5 antagonist inactive, M4 antag inactive, CHRM4 agonist inactive, M5 PAM inactive and CHRM5 agonist inactive.
For CCCCCCN1C=CC(=C/C=C(\C#N)C(=O)OCC)C=C1 the results were M4 PAM inactive, CHRM5 antagonist 34.4, M4 antag 36.5, CHRM4 agonist 253.3, M5 PAM inactive and CHRM5 agonist 51.0.
CCCCc1c(-c2ccc(OC)cc2)ncn1CCc1ccccc1OC was read as M4 PAM inactive, CHRM5 antagonist inactive, M4 antag 33, CHRM4 agonist inactive, M5 PAM inactive and CHRM5 agonist inactive.
CC(=O)Nc1cccc(-c2ccnc3c2CC(C(=O)NCc2ccc(F)c(F)c2)O3)c1 (stereo unspecified) was read as M4 PAM inactive, CHRM5 antagonist inactive, M4 antag inactive, CHRM4 agonist inactive, M5 PAM inactive and CHRM5 agonist inactive.
